Test results: ChEMBL document CHEMBL2390929, “New nitric oxide donating 1,2,4-triazole/oxime hybrids: synthesis, investigation of anti-inflammatory, ulceroginic liability and antiproliferative activities” (Bioorg Med Chem, 2013)

Assays:
SF-295 = assay: Cytotoxicity against human SF295 cells assessed as cell growth at 10^-5 M after 48 hrs by SRB assay; type: functional; details: SF-295, 48 h, read-out: Activity
Outline: (§1)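 NCI 60-cell-line primary one-dose screen across nine tumour subpanels. Compound added at a single concentration of 10^-5 M and cultures incubated 48 h. Endpoint was sulforhodamine B protein staining read spectrophotometrically, with growth expressed as percent of untreated control cells.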

NCI-H460 = assay: Cytotoxicity against human NCI-H460 cells assessed as cell growth at 10^-5 M after 48 hrs by SRB assay; type: functional; details: NCI-H460, 48 h, read-out: Activity; outline: as §1
SN12C = assay: Cytotoxicity against human SN12C cells assessed as cell growth at 10^-5 M after 48 hrs by SRB assay; type: functional; details: read-out: Activity
Outline: (§2)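 NCI-60 one-dose screen across nine tumour subpanels. Each agent added once at 10^-5 M, cultures incubated 48 h. Endpoint is sulforhodamine B protein staining read spectrophotometrically. Output is percent growth of treated cells relative to untreated controls.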

MOLT-4 = assay: Cytotoxicity against human MOLT4 cells assessed as cell growth at 10^-5 M after 48 hrs by SRB assay; type: functional; details: MOLT-4, 48 h, read-out: Activity; outline: as §1
SNB-75 = assay: Cytotoxicity against human SNB75 cells assessed as cell growth at 10^-5 M after 48 hrs by SRB assay; type: functional; details: SNB-75, 48 h, read-out: Activity; outline: as §2
LOX IMVI = assay: Cytotoxicity against human LOXIMVI cells assessed as cell growth at 10^-5 M after 48 hrs by SRB assay; type: functional; details: read-out: Activity; outline: as §1
[1] = Induction of nitric oxide release in phosphate buffer at pH 7.4 at 0.1 mM after 2 hrs by Griess method in presence of 0.5 mM of N-acetylcysteine; type: physicochemical; details: pH 7.4, 2 h, 100 µM
Outline: (§3)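 Compound in DMF diluted to final 10^-4 M in 1:1 50 mM phosphate buffer pH 7.4/MeOH with 5×10^-4 M N-acetylcysteine, 37 °C. Aliquot mixed with Griess reagent, 10 min at room temperature, A546 read. Nitrite quantified against sodium nitrite standards (10–80 nmol/mL); NO expressed as mol/mol. n = 4 reaction mixtures per compound.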

Rattus norvegicus [2] = assay: Antiinflammatory activity in albino rat assessed as inhibition of carrageenan-induced paw edema at 0.28 mmol/kg, po after 4 hrs relative to control; type: functional
Outline: (§4)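 Adult male albino rats (120–140 g), four per group, fasted 24 h with water allowed. Test agent suspended in 0.5% w/v aqueous CMC and given orally at 0.28 mmol/kg; controls received CMC alone. After 30 min, 0.1 mL fresh 1% carrageenan in saline was injected subplantar into the right hind paw and saline into the left. Paw thickness was measured by Vernier caliper; % inhibition = [(VR−VL)control − (VR−VL)treated]/(VR−VL)control ×100. Mean ± SEM, one-way ANOVA.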

U-251 = assay: Cytotoxicity against human U251 cells assessed as cell growth at 10^-5 M after 48 hrs by SRB assay; type: functional; details: U-251, 48 h, read-out: Activity; outline: as §2
OVCAR-8 = assay: Cytotoxicity against human OVCAR8 cells assessed as cell growth at 10^-5 M after 48 hrs by SRB assay; type: functional; details: OVCAR-8, 48 h, read-out: Activity; outline: as §1
BT-549 = assay: Cytotoxicity against human BT549 cells assessed as cell growth at 10^-5 M after 48 hrs by SRB assay; type: functional; details: BT-549, 48 h, read-out: Activity; outline: as §1
[3] = Cytotoxicity against human EKVX cells assessed as cell growth at 10^-5 M after 48 hrs by SRB assay; type: functional; details: read-out: Activity; outline: as §1
CAKI-1 = assay: Cytotoxicity against human CAKI-1 cells assessed as cell growth at 10^-5 M after 48 hrs by SRB assay; type: functional; details: CAKI-1, 48 h, read-out: Activity; outline: as §1
UO-31 = assay: Cytotoxicity against human UO31 cells assessed as cell growth at 10^-5 M after 48 hrs by SRB assay; type: functional; details: UO-31, 48 h, read-out: Activity; outline: as §2
SW-620 = assay: Cytotoxicity against human SW620 cells assessed as cell growth at 10^-5 M after 48 hrs by SRB assay; type: functional; details: SW-620, 48 h, read-out: Activity; outline: as §2
HL-60(TB) = assay: Cytotoxicity against human HL-60(TB) cells assessed as cell growth at 10^-5 M after 48 hrs by SRB assay; type: functional; details: HL-60, 48 h, read-out: Activity
Outline: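 NCI 60-cell-line one-dose screen: compound added to cultures at a single concentration of 10^-5 M, incubated 48 h. End point by sulforhodamine B protein staining, read spectrophotometrically. Value is percent growth of treated cells relative to untreated control cells.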

COLO 205 = assay: Cytotoxicity against human COLO205 cells assessed as cell growth at 10^-5 M after 48 hrs by SRB assay; type: functional; details: COLO 205, 48 h, read-out: Activity; outline: as §1
[4] = Induction of nitric oxide release in phosphate buffer at pH 7.4 at 0.1 mM after 1 hr by Griess method in presence of 0.5 mM of N-acetylcysteine; type: physicochemical; details: pH 7.4, 1 h, 100 µM; outline: as §3
HOP-62 = assay: Cytotoxicity against human HOP62 cells assessed as cell growth at 10^-5 M after 48 hrs by SRB assay; type: functional; details: HOP-62, 48 h, read-out: Activity; outline: as §1
Rattus norvegicus [5] = assay: Antiinflammatory activity in albino rat assessed as inhibition of carrageenan-induced paw edema at 0.28 mmol/kg, po after 2 hrs relative to control; type: functional; outline: as §4
SF-268 = assay: Cytotoxicity against human SF268 cells assessed as cell growth at 10^-5 M after 48 hrs by SRB assay; type: functional; details: SF-268, 48 h, read-out: Activity; outline: as §1
NCI-H522 = assay: Cytotoxicity against human NCI-H522 cells assessed as cell growth at 10^-5 M after 48 hrs by SRB assay; type: functional; details: NCI-H522, 48 h, read-out: Activity; outline: as §1
Rattus norvegicus [6] = assay: Antiinflammatory activity in albino rat assessed as inhibition of carrageenan-induced paw edema at 0.28 mmol/kg, po after 5 hrs relative to control; type: functional; outline: as §4
HCT-116 = assay: Cytotoxicity against human HCT116 cells assessed as cell growth at 10^-5 M after 48 hrs by SRB assay; type: functional; details: HCT-116, 48 h, read-out: Activity; outline: as §1
RPMI-8226 = assay: Cytotoxicity against human RPMI8226 cells assessed as cell growth at 10^-5 M after 48 hrs by SRB assay; type: functional; details: RPMI-8226, 48 h, read-out: Activity; outline: as §1
OVCAR-5 = assay: Cytotoxicity against human OVCAR5 cells assessed as cell growth at 10^-5 M after 48 hrs by SRB assay; type: functional; details: OVCAR-5, 48 h, read-out: Activity; outline: as §1
Rattus norvegicus [7] = assay: Antiinflammatory activity in albino rat assessed as inhibition of carrageenan-induced paw edema at 0.28 mmol/kg, po after 1 hr relative to control; type: functional; outline: as §4
Rattus norvegicus [8] = assay: Antiinflammatory activity in albino rat assessed as inhibition of carrageenan-induced paw edema at 0.28 mmol/kg, po after 3 hrs relative to control; type: functional; outline: as §4
M14 = assay: Cytotoxicity against human M14 cells assessed as cell growth at 10^-5 M after 48 hrs by SRB assay; type: functional; details: M14, 48 h, read-out: Activity; outline: as §1
Hs-578T = assay: Cytotoxicity against human Hs578T cells assessed as cell growth at 10^-5 M after 48 hrs by SRB assay; type: functional; details: read-out: Activity; outline: as §1

SMILES | growth at 10 µM (SF-295) | growth at 10 µM (NCI-H460) | growth at 10 µM (SN12C) | growth at 10 µM (MOLT-4) | growth at 10 µM (SNB-75) | growth at 10 µM (LOX IMVI) | Activity [1] | inhibition in vivo at 280 µmol/kg (Rattus norvegicus [2]) | growth at 10 µM (U-251) | growth at 10 µM (OVCAR-8) | growth at 10 µM (BT-549) | growth at 10 µM [3] | growth at 10 µM (CAKI-1) | growth at 10 µM (UO-31) | growth at 10 µM (SW-620) | growth at 10 µM (HL-60(TB)) | growth at 10 µM (COLO 205) | Activity [4] | growth at 10 µM (HOP-62) | inhibition in vivo at 280 µmol/kg (Rattus norvegicus [5]) | also measured
COc1cc(-c2nnc(SC/C(=N/O)c3ccccc3)n2-c2ccccc2)cc(OC)c1OC | 93.1% | 110% | 95.8% | 81.7% | 84.5% | 91.7% | 0.11 mol/mol | 76% | 94.1% | 98.3% | 85.3% | 97.9% | 79% | 69.5% | 114% | 81.1% | 108% | 0.07 mol/mol | 101% | 61% | growth at 10 µM (SF-268): 114%; growth at 10 µM (NCI-H522): 82.1%; inhibition in vivo at 280 µmol/kg (Rattus norvegicus [6]): 68%; growth at 10 µM (HCT-116): 92.7%; growth at 10 µM (RPMI-8226): 73.6%; growth at 10 µM (OVCAR-5): 115%; inhibition in vivo at 280 µmol/kg (Rattus norvegicus [7]): 61%; inhibition in vivo at 280 µmol/kg (Rattus norvegicus [8]): 64%; growth at 10 µM (M14): 108%; growth at 10 µM (Hs-578T): 103%
C=CCn1c(SC/C(=N\O)c2ccccc2)nnc1-c1ccc(OC)c(OC)c1 | 104% | 105% | 98.2% | 85.3% | 86.9% | 88.2% | 0.15 mol/mol | 78% | 94.2% | 96.8% | 124% | 101% | 90% | 77.9% | 104% | 72.3% | 106% | 0.09 mol/mol | 92.2% | 57% | growth at 10 µM (SF-268): 105%; growth at 10 µM (NCI-H522): 89%; inhibition in vivo at 280 µmol/kg (Rattus norvegicus [6]): 69%; growth at 10 µM (HCT-116): 112%; growth at 10 µM (RPMI-8226): 83.7%; growth at 10 µM (OVCAR-5): 107%; inhibition in vivo at 280 µmol/kg (Rattus norvegicus [7]): 53%; inhibition in vivo at 280 µmol/kg (Rattus norvegicus [8]): 58%; growth at 10 µM (M14): 123%; growth at 10 µM (Hs-578T): 97.3%
CCn1c(SC/C(=N/O)c2ccccc2)nnc1-c1ccccc1 | 109% | 102% | 88.5% | 94.8% | 87.8% | 104% | 0.08 mol/mol | 73% | 102% | 111% | 115% | 90.6% | 89% | 91.5% | 98.7% | 103% | 115% | 0.06 mol/mol | 111% | 69% | growth at 10 µM (SF-268): 108%; growth at 10 µM (NCI-H522): 112%; inhibition in vivo at 280 µmol/kg (Rattus norvegicus [6]): 71%; growth at 10 µM (HCT-116): 101%; growth at 10 µM (RPMI-8226): 89.7%; growth at 10 µM (OVCAR-5): 96.8%; inhibition in vivo at 280 µmol/kg (Rattus norvegicus [7]): 65%; inhibition in vivo at 280 µmol/kg (Rattus norvegicus [8]): 72%; growth at 10 µM (M14): 109%; growth at 10 µM (Hs-578T): 101%
